System: MS2 coat protein
Test: apparent Kd, MS2 coat protein; higher = weaker binding; RNA-MaP array; FMN 200 µM where present
Outline: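 Green signal from SNAP-549-labelled MS2 coat protein was normalised to red-channel RNA signal and to the median Fmax of control clusters. The protein was titrated from 0.7 or 1.5 nM, doubling to 3 µM, without and then with constant ligand, over designs transcribed by stalled E. coli RNA polymerase on Illumina sequencing-chip clusters, in 100 mM Tris-HCl pH 7.5, 80 mM KCl, 4 mM MgCl2, BSA, DTT, yeast tRNA and Tween-20. The apparent Kd is the median of filtered per-cluster binding-curve fits.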

[1] = designed as: OFF switch for flavin mononucleotide, no ligand
[2] = ligand present: flavin mononucleotide, designed as: OFF switch for flavin mononucleotide
[3] = designed as: ON switch for flavin mononucleotide, no ligand
[4] = ligand present: flavin mononucleotide, designed as: ON switch for flavin mononucleotide

| Sequence | apparent Kd [1] | apparent Kd [2] | apparent Kd [3] | apparent Kd [4] |
| --- | --- | --- | --- | --- |
| CUCGAGUUAGGAUAUUGAACGUAACAAGCGGGAACUCCCGCCAAGAAGGAACAUGAGGAUCACCCAUGUGAAAC | 0.021 µM | 0.0213 µM |  |  |
| GUAGCAUACAGAGGAUAUUCAAAACCGGAAACGGACAUGAGGAUCACCCAUGUGGCGAAAGCCAGGGAGAAGGCUGAAUGCUAC |  |  | 0.0328 µM | 0.0148 µM |
| CUGUGGGCCAUAGGAUAUGCGCAGAAUUAGCAAGCAGAAGGGUGGAUCGUACAAUAAUAACUACAUGAGGAUCACCCAUGUGCU |  |  | 0.36 µM | 0.0396 µM |
| GUAGCUACAUGAGGAUCACCCAUGUAGGAUAUCGCUAUUGUAAUCAUGUUACAUGAUUACAAUAGCGAGAAGGACGUUAGCUAC | 0.0065 µM | 0.00716 µM |  |  |
| UGAUAGGACAGAGGAUAUACAGAUAGGAUCUACUAUCAAACAGUCCUUACAUGAGGAUCACCCAUGUAGAAGGCUGUCCUAUCU | 0.0198 µM | 0.0858 µM |  |  |
| GAAACCUAGUCAGGAUAUCGGGCAAUAAUUGCACGAGAAGGGACAUGAGGAUCACCCAUGUACACCUCUGGUGAGUCUCGCAGG | 0.0244 µM | 0.0736 µM |  |  |
| UUUUCUUUUGUGAGGAUAUACUUCUUUUUCUUUUUGUAGAAGGCACAUGAGGAUCACCCAUGUUUUCUUUUCUC | 0.0121 µM | 0.016 µM |  |  |
| AGGCGACAUGAGGAUCACCCAUGUGAGGAUAUCGAACUCAACUGAGGAGAGAGUAAGGCGAGAAGGCACACAGU | 0.0221 µM | 0.0364 µM |  |  |
| AUUAUUUUGUAGAAGGACGACUAUUAAUAUAUCGUAGGAUAUACUAUUUACAUGAGGAUCACCCAUGUUUAAAUGGAACAAUGU | 0.00499 µM | 0.00623 µM |  |  |
| CCACAUGAGGAUCACCCAUGUAGGAUAAAUCACGGCUUGGCACAGGAUAUACGGAGCGACGGAUCGUAGAAGGGUGCACUCGGC |  |  | 0.00837 µM | 0.00607 µM |
| GGAAAGAAAAGCGAGGAUAUGCUAGGUAAUACAUGAGGAUCACCCAUGUUUUUUUUUAACAAAUUGCAGAAGGCGCAAGAAAGAAA |  |  | 0.0245 µM | 0.0174 µM |
| CAGGUAGACUGAGGAUAUACAAUAAACAGCUAGUCUAUCUAGCUGUCCACAUGAGGAUCACCCAUGUAGAAGGCAGUCUGCCUG | 0.0189 µM | 0.042 µM |  |  |
| CGCUACUACCAGAAGGACAUGAGGAUCACCCAUGUAGGAUAUGGGUUACAAGUACCAGUGUAGAGAAACUACGCUACAGUAGCG |  |  | 0.0298 µM | 0.0083 µM |
| AUGUUACAUGAGGAUCACCCAUGUGAGGAUAUGUGUAUCCCUAAAAAAGUGUGGGACCAUAGAAGGCAUUUGGA | 0.0591 µM | 0.0641 µM |  |  |
| GUAGUGUGAGGAUAUGAUUAAUAGAAGGGAAUGCGACUGCAUCAGAAGGCACAUGAGGAUCACCCAUGUAUGAA | 0.0195 µM | 0.0292 µM |  |  |
| UAUUAGUGAGGAUAUGAGUCGUAGAACAAUAGUACUACGUCUCAGAAGGUACAUGAGGAUCACCCAUGUUCCUU | 0.0127 µM | 0.0144 µM |  |  |
| AAAUAGGCAGGAUAUACAUGAGGAUCACCCAUGUGCCUAUGAAAGGUAAUUUUGAAAGGUAGAAGGGCCUAAAA | 0.0105 µM | 0.0121 µM |  |  |
| GCCUCACAUGAGGAUCACCCAUGUCAGGAUAUAGGAGACGGCAGAAAUCCUGCCAUCGCUAGAAGGGACUGGCA | 0.0239 µM | 0.105 µM |  |  |
| UAAAUUUUAUGAUAUUAUGACAGUAGAAGGCUAUACAUGUUGAUACAUGAGGAUCACCCAUGUAUAGAGGAUAUAUACAAUUAU | 1.05 µM | 0.315 µM |  |  |
| AAGCCCUGAGGAUAUCCCAACUCGCACAUGAGGAUCACCCAUGUCCUUCUCUGGGUUUCGGGAGAAGGCAGGUCUC | 0.348 µM | 0.161 µM |  |  |
| AUGUAGUGCGAAGGAUAUGCGACUGCCUCGGCCGCAGAAGGUCGCACAUGAGGAUCACCCAUGUGCGGUGCAAAGAGUGGUUCU | 0.111 µM | 0.0763 µM |  |  |
| GUGCUUAACUAGAAGGCCGAUAGCAAAGCUAUCGGAGGAUAUGGGUUCCGGAAACGGACAUGAGGAUCACCCAUGUGGCACAAA |  |  | 0.121 µM | 0.0146 µM |
| AACAUGGUAUCAGGAUAUGGGUGUCACAACCACUCAGAAGGGAUACCGAUGACAUGAGGAUCACCCAUGUCGCUAUUUACCUGU |  |  | 0.0172 µM | 0.00798 µM |
| GUGCGGAACCUAGGAUAUCCGGCAUGGACAGGUGGUAAGUCUCCCACAUGAGGAUCACCCAUGUAGGAGAAGGAGGAUCACGGA | 0.00646 µM | 0.00607 µM |  |  |

| Sequence | apparent Kd [1] | apparent Kd [2] | apparent Kd [3] | apparent Kd [4] |
| --- | --- | --- | --- | --- |
| AAAAAACAUGAGGAUCACCCAUGUAAUAAAACGUCAGGAUAUUGAUUUUAUUAUUUAUUGCGAGAAGGGACAAAAA |  |  | 0.0372 µM | 0.0244 µM |
| UUUUAACAUGAGGAUCACCCAUGUGAGGAUAUCGAAAUUUAUAUUAAUAUUUAUAUAUCGAGAAGGCACAUUUU | 0.113 µM | 0.0978 µM |  |  |
| GUCAGCUCGUGAGGAUAUACAACACUGCUUCGCCAGUGUAUUAAGAUCACAUGAGGAUCACCCAUGUAGAAGGCACGAGCUGAU | 0.0144 µM | 0.216 µM |  |  |
| UUGGUUGUCGUAGGAUAUGUAGGAUAUUCCUACAUGAGGAUCACCCAUGUUCGCAUGGAAGAAGGACAGAAGGACGAUGACCAA |  |  | 1.08 µM | 0.0104 µM |
| UGUUAAUUGUAGAAGGGUGACAUGAGGAUCACCCAUGUUCACAUGCGAUUUACGGCGCAUGUUCCACAGGAUAUACAGUUGAGU |  |  | 0.556 µM | 0.0978 µM |
| AUGUUACAUGAGGAUCACCCAUGUGAGGAUAUGUGUACCGGUAAAAAAGUGUUUGGCCACAGAAGGCAUUUGGA | 0.0287 µM | 0.0269 µM |  |  |
| UUGGACGUCGUAGGAUAUGUAGGAUAUUCCUACAUGAGGAUCACCCAUGUUGACAAGGAAGAAGGACAGAAGGACGAUGUCCAU |  |  | 0.00537 µM | 0.00337 µM |
| UGGUGAAGUGUAGGAUAUGGAGAUGGGUUUUGGCCAGAAGGACAUGAGGAUCACCCAUGUGGUAGAGGGUUGGUGGUGGCUCGU | 0.0316 µM | 0.0243 µM |  |  |
| AAUUUAAUACAUGAGGAUCACCCAUGUAAAUUAAUUAAGAUCAAGGAUAUCAGCUCGUUUAGAGCUGAGAAGGUGAUCACAUGU |  |  | 0.343 µM | 0.097 µM |
| GCGUUACAUGAGGAUCACCCAUGUGAGGAUAUGGUUCGGUACUGUCCUGUCGCGUACUCCAGAAGGCACGGGUG | 0.2 µM | 0.115 µM |  |  |
| GUGGUCAGACAUGAGGAUCACCCAUGUGGAAUAAAUAAGGAGAAGGAUAUUGAAUAUAGGAUAUACAAGAAGGUCUGGUUGGUG |  |  | 0.0849 µM | 0.087 µM |
| AAAAUCUAUUGAGGAUAUUCAUACACUACAUACGAAGAAGGCAAACAAUCAUGAGGACAUGAGGAUCACCCAUGUUGUGACCAU |  |  | 0.024 µM | 0.0155 µM |
| AUGUAGAACGUAGGAUAUCAAUGAGGAUCACCCUGAGAAGGACGUGAGGACAUGAGGAUCACCCAUGUGGAUCACCCAUGUCAU | 0.16 µM | 0.134 µM |  |  |
| UAUCUAGGCGAAGGAUAUCCGUCGCGAGAUACUGGAGAAGGUCGCCUUGAUACAUGAGGAUCACCCAUGUGGCGGGUGAACCAA | 0.0379 µM | 0.0164 µM |  |  |
| GCUAUGUCAGGAUAUGCUAGUGCUAGUGAAAGCUAGUGCUAGUAGAAGGGACAUGAGGAUCACCCAUGUGUAGU | 0.107 µM | 0.374 µM |  |  |
| GAUCCUUCUGUUAGGAUAUGCUUCGGGCUUCCGCAGCAGAAGGAACAUGAGGAUCACCCAUGUCAAAUAAAAUC | 0.0229 µM | 0.0941 µM |  |  |
| GGAUAGGACAGAGGAUAUACGUGCUAUAGAUACUAGCAAAAUUUCCUCACAUGAGGAUCACCCAUGUAGAAGGCUGUCCUAUCG | 0.0168 µM | 0.353 µM |  |  |
| AGAUAGUCAGGAUAUACAUGGAUGAUACACGUAUUUCCACUACAUGAGGAUCACCCAUGUAGAAGGGACUAUCA | 0.0276 µM | 0.0151 µM |  |  |
| CUGAUGUGAGGAUAUCGGGCUACAGCCCUGCUGCUAGCAAACGAGAAGGCACAUGAGGAUCACCCAUGUAAGAA | 0.024 µM | 0.0286 µM |  |  |
| CGUUCACAUGAGGAUCACCCAUGUCAGAUUUGGUCAGGAUAUGGUCUGCUUUCGCUAUUUCCAGAAGGGACUUUUG |  |  | 0.0286 µM | 0.0248 µM |
| CGAUUAUUGAUCCAUUUUUACAACAUGAGGAUCACCCAUGUGCAGGAUAUCGUGAUUAUUAUCAACGAGAAGGGCAAAUUCACG | 0.049 µM | 0.137 µM |  |  |
| GCAGGCGACCAGAAGGGUGACAUGAGGAUCACCCAUGUAGAUGUGUUCCCGCUUGGGAACCGUCCACAGGAUAUGGUUGGUUAU |  |  | 0.0511 µM | 0.0538 µM |
| AUACUCAUGUAAGGAUAUGCAGCCGAAACGGCUGCAGAAGGUACUAUAAUACAUGAGGAUCACCCAUGUCAAAAUUAAAUAGUU |  |  | 0.185 µM | 0.0317 µM |
| AGUUUGUUUGAGAAGGUGAAGUGGAAACAUGAGGAUCACCCAUGUAUUAGGAAGCCUGGUUUUGUCAAGGAUAUCGGGUAAACA |  |  |  | 0.0139 µM |

Reference: the EternaBench riboswitch data
